Source: ChEMBL document CHEMBL1136868, “Synthesis of phenylisothiourea derivatives as inhibitors of NO production in LPS activated macrophages” (Bioorg Med Chem Lett, 2009)
Values belong to the molecule of their own block, whether it stands above or below them. Calls of active or inactive are those of the source. No cut-off for these calls is given here.

Experiments:
[1] = test system: RAW264.7; test: Antiinflammatory activity against LPS-stimulated mouse RAW264.7 cells assessed as inhibition of NO production at 50 uM after 20 hrs relative to control; assay type: functional; conditions: RAW264.7, 20 h
Procedure, shortened: (§1)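 RAW 264.7 cells plated at 1 × 10⁵ cells/mL in 10% FBS–DMEM and grown 24 h, then moved to 1% FBS medium. Cells were stimulated with LPS (1 µg/mL) with or without compound for 20 h. Nitrite accumulated in supernatant was read by Griess reagent (10 min, room temperature, A570). Inhibition is relative to LPS control, n = 3; IC50 given as mean ± SD of three experiments.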

[2] = test system: RAW264.7; test: Antiinflammatory activity against LPS-stimulated mouse RAW264.7 cells assessed as inhibition of NO production at 20 uM after 20 hrs relative to control; assay type: functional; conditions: RAW264.7, 20 h; procedure, shortened: as §1
[3] = test system: RAW264.7; test: Antiinflammatory activity against LPS-stimulated mouse RAW264.7 cells assessed as inhibition of NO production after 20 hrs; assay type: functional, cell-based; conditions: RAW264.7, 20 h; procedure, shortened: as §1
[4] = test system: RAW264.7; test: Suppression of LPS-induced NF-kappaB p65 subunit translocation into nucleus in mouse RAW264.7 cells assessed as p65 protein level at 10 uM after 30 mins pretreated 30 mins before LPS challenge by Western blot; assay type: functional, cell-based
Procedure, shortened: (§2)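 Macrophages were pretreated with compound for 30 min, then given LPS (1 µg/mL) for a further 30 min. Nuclear extracts were immunoblotted for p65, with levels normalized to PARP as the loading control.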

[5] = test system: RAW264.7; test: Inhibition of iNOS protein expression in LPS-stimulated mouse RAW264.7 cells at 10 uM after 20 hrs by Western blot; assay type: functional, cell-based
Procedure, shortened: (§3)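 RAW 264.7 cells were exposed to compound for 20 h during LPS (1 µg/mL) activation, then washed and lysed. 20 µg lysate protein was run on 8% SDS-PAGE, blotted to PVDF and probed for iNOS and actin. iNOS band density was normalized to actin; mean ± SD of three independent densitometric analyses.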

[6] = test system: RAW264.7; test: Antiinflammatory activity against LPS-stimulated mouse RAW264.7 cells assessed as inhibition of NO production at 5 uM after 20 hrs relative to control; assay type: functional; conditions: RAW264.7, 20 h; procedure, shortened: as §1
[7] = test system: RAW264.7; test: Cytotoxicity against mouse RAW264.7 cells; assay type: cell-based
[8] = test system: RAW264.7; test: Inhibition of iNOS mRNA expression in LPS-stimulated mouse RAW264.7 cells at 10 uM after 6 hrs by RT-PCR; assay type: functional, cell-based
Procedure, shortened: (§4)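 RAW 264.7 cells (1.8 × 10⁶ per 60 mm dish) were stimulated 6 h with LPS (1 µg/mL) with or without compound. Total RNA was extracted and 2 µg was reverse transcribed with random hexamers. PCR ran 25 cycles (94 °C, 55 °C, 72 °C, 30 s each), and products were resolved on 2% agarose. iNOS was normalized to β-actin; mean ± SD of three densitometric analyses.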

[9] = Peroxynitrite radical scavenging activity assessed as dihydrohodamine 123 product by cell free assay
Procedure, shortened: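 In a cell-free system, oxidation of dihydrorhodamine 123 by authentic peroxynitrite was monitored by fluorescence.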

[10] = test system: RAW264.7; test: Suppression of LPS-induced NF-kappaB p65 subunit translocation into nucleus in mouse RAW264.7 cells assessed as p65 protein level at 5 uM after 30 mins pretreated 30 mins before LPS challenge by Western blot; assay type: functional, cell-based; procedure, shortened: as §2
[11] = test system: RAW264.7; test: Inhibition of iNOS protein expression in LPS-stimulated mouse RAW264.7 cells at 5 uM after 20 hrs by Western blot; assay type: functional; conditions: RAW264.7, 20 h; procedure, shortened: as §3
[12] = test system: RAW264.7; test: Inhibition of iNOS mRNA expression in LPS-stimulated mouse RAW264.7 cells at 5 uM after 6 hrs by RT-PCR; assay type: functional, cell-based; procedure, shortened: as §4

SMILES: CCN/C(=N/c1ccc(OCCn2c3ccccc3c3ccccc32)cc1)SCc1ccc(F)cc1
inhibition at 50 µM [1]: 40%
inhibition at 20 µM [2]: 36%

SMILES: CCNC(=S)Nc1ccc(Cl)cc1
inhibition at 50 µM [1]: 11%
inhibition at 20 µM [2]: < 10%

SMILES: CCN/C(=N/c1ccc(OCCn2c3ccccc3c3ccccc32)cc1)SCc1ccc(C(=O)OC)cc1
inhibition at 50 µM [1]: 17%
inhibition at 20 µM [2]: 14%

SMILES: CCCc1ccc(/N=C(/NCC)SC(C)C)cc1
inhibition at 50 µM [1]: 71%
inhibition at 20 µM [2]: < 10%

SMILES: CCS/C(N)=N\c1ccc(OCCn2c3ccccc3c3ccccc32)cc1
inhibition at 50 µM [1]: 64%
inhibition at 20 µM [2]: 32%

SMILES: CCN/C(=N/c1ccc(Cl)cc1)SC(C)C
inhibition at 50 µM [1]: 62%
inhibition at 20 µM [2]: < 10%

IC50 [3]: 11.2 µM
SMILES: CCN/C(=N/c1ccc(-c2ccccc2)cc1)SC(C)C
Activity [4]: Active
iNOS protein expression inhibition [5]: Active
inhibition at 5 µM [6]: 13%
inhibition at 50 µM [1]: 96%
Activity [7]: Non-toxic
inhibition at 20 µM [2]: 85%

SMILES: CCNC(=S)Nc1ccc(C)cc1
inhibition at 50 µM [1]: 14%
inhibition at 20 µM [2]: < 10%

SMILES: CCN/C(=N/c1ccc(OCCn2c3ccccc3c3ccccc32)cc1)SCc1ccccc1
inhibition at 50 µM [1]: 33%
inhibition at 20 µM [2]: 31%

SMILES: CS/C(N)=N\c1ccc(OCCn2c3ccccc3c3ccccc32)cc1
inhibition at 50 µM [1]: 24%
inhibition at 20 µM [2]: 22%

SMILES: CCCc1ccc(NC(=S)NCC)cc1
inhibition at 50 µM [1]: 23%
inhibition at 20 µM [2]: < 10%

SMILES: COc1cc(/C=C/C(=O)CC(=O)/C=C/c2ccc(O)c(OC)c2)ccc1O [CURCUMIN]
Activity [4]: Active
inhibition [8]: Active
Activity [7]: Non-toxic

SMILES: CCN/C(=N/c1ccc(C)cc1)SC(C)C
inhibition at 50 µM [1]: 14%
inhibition at 20 µM [2]: < 10%

IC50 [3]: 5.3 µM
SMILES: CCN/C(=N/c1ccc(OCCn2c3ccccc3c3ccccc32)cc1)SCc1ccc(C(=O)O)cc1
Activity [4]: Active
iNOS protein expression inhibition [5]: Active
SC50 [9]: 14 µM
inhibition at 5 µM [6]: 39%
inhibition at 50 µM [1]: 100%
Activity [7]: Non-toxic
inhibition at 20 µM [2]: 90%

SMILES: CCNC(=S)Nc1ccc(OCC)cc1
inhibition at 50 µM [1]: 12%
inhibition at 20 µM [2]: < 10%

IC50 [3]: 1.3 µM
SMILES: CCN/C(=N/c1ccc(OCCn2c3ccccc3c3ccccc32)cc1)SC(C)C
Activity [4]: Active
Activity [10]: Active
iNOS protein expression inhibition [5]: Active
inhibition at 5 µM [11]: 79%
Activity [7]: Non-toxic
inhibition at 20 µM [2]: 48%
inhibition [12]: Active

SMILES: CCNC(=S)Nc1ccc(O)cc1
inhibition at 50 µM [1]: 20%
inhibition at 20 µM [2]: < 10%

SMILES: CC(C)S/C(N)=N\c1ccc(OCCn2c3ccccc3c3ccccc32)cc1
inhibition at 50 µM [1]: 30%
inhibition at 20 µM [2]: 22%

IC50 [3]: 2.9 µM
SMILES: CCN/C(=N/c1ccc(OCCn2c3ccccc3c3ccccc32)cc1)SC
Activity [4]: Active
iNOS protein expression inhibition [5]: Active
inhibition at 50 µM [1]: 100%
Activity [7]: Non-toxic
inhibition at 20 µM [2]: 99%

SMILES: CCNC(=S)Nc1ccc(-c2ccccc2)cc1
inhibition at 50 µM [1]: 23%
inhibition at 20 µM [2]: < 10%

SMILES: CCN/C(=N/c1ccc(OCC)cc1)SC(C)C
inhibition at 50 µM [1]: 22%
inhibition at 20 µM [2]: < 10%
